Data on ten compounds can be found in ChEMBL document CHEMBL1139442, “Pyrrolobenzimidazoles linked to heterocycles and peptides. Design of DNA base pair specific phosphate hydrolyzing agents and novel cytotoxic agents” (2004).

SMILES strings stand for the structures.

For one assay, the system named is Nucleic Acid. The assay is described as follows: DNA alkylation ability was determined. Type of assay: functional. To be noted: Bos taurus. In short, it runs like this: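 Bulk alkylation of calf thymus DNA. Drug (0.004 mmol) in DMSO was added, sealed and degassed under argon. The mix was reduced by H2 purge over Pd/C until colourless, argon-purged, then held at 30 °C for 24 h. After catalyst removal, DNA was ethanol/ammonium acetate precipitated at −20 °C for 16 h, pelleted, redissolved and reprecipitated.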

In assay [1] the target is NAD(P)H dehydrogenase [quinone] 1 (Homo sapiens) (UniProt P15559). The assay is described as follows: Substrate specificity for human DT-diaphorase was determined.
NAD(P)H dehydrogenase [quinone] 1 (Homo sapiens), sequence (P15559 whole entry): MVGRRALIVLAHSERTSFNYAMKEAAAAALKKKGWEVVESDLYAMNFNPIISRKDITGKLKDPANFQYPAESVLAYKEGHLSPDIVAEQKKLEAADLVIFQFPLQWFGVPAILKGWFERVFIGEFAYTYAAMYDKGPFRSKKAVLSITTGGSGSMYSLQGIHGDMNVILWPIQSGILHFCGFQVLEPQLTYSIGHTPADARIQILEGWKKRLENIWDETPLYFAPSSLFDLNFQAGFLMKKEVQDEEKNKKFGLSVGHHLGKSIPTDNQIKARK
Assay [2] deals with Panel melanoma (Carcinoma cell lines). The assay is described as follows: Cytostatic activity against human melanoma cell lines was determined. The assay is classed as functional. A digest of the protocol: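 Tested in the NCI In Vitro Cell Line Screening Project, 60 human tumour lines. Cytostatic read-outs are GI50 (50% growth inhibition) and TGI (total growth inhibition).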

For assay [3] the test system is unchanged. In words: Cytotoxic activity against human melanoma cell lines was determined. The assay is classed as functional. Also noted: unit not given here. In short, it runs like this:
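Tested in the NCI In Vitro Cell Line Screening Project, 60 human tumour lines. Cytotoxic read-out is LC50, the concentration giving 50% cell kill.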

With `CC1=C(N2CC2)C(=O)c2nc3n(c2C1=O)CCC3N` (stereo not given), the DNA alkylation in the assay with Nucleic Acid was determined as 100%.

With `CCC(=O)NC1CCn2c1nc1c2C(=O)C(C)=C(N2CC2)C1=O` (stereo not given), the DNA alkylation in the assay on Nucleic Acid was determined as 0%.

Regarding `CC1=C(N2CC2)C(=O)c2nc3n(c2C1=O)CCC3NC(=O)Cc1ccncc1` (stereo not given), the DNA alkylation in the assay with Nucleic Acid is 35%.

`CC1=C(N2CC2)C(=O)c2nc3n(c2C1=O)CCC3NC(=O)c1ccncc1` (stereo not given) had a DNA alkylation in the assay with Nucleic Acid of 79%. The k cat/Km in assay [1] worked out at 0.00033 M⁻¹ s⁻¹. Besides, in assay [2], the “log GI50 range” value is 1.96 and the “log TGI range” value is on record as 2.5. The LC50 in assay [3] was 2.35.

With `CC1=C(N2CC2)C(=O)c2nc3n(c2C1=O)CCC3NC(=O)c1ccnc2ccccc12` (stereo not given), the DNA alkylation with Nucleic Acid turned out to be 10%.

Consider `CC1=C(N2CC2)C(=O)c2nc3n(c2C1=O)CC[C@@H]3NC(=O)C1CCCN1` (stereo not given in full), for which, in assay [2], the “log GI50 range” value was determined as 3.34 and the “log TGI range” value was found to be 2.8. The compound further had an LC50 in assay [3] of 2.27.

The compound `CCCCC(=O)NC1CCn2c1nc1c2C(=O)C(C)=C(N2CC2)C1=O` (stereo not given) showed a DNA alkylation in the assay with Nucleic Acid of 9%.

As for `CC1=C(N2CC2)C(=O)c2nc3n(c2C1=O)CCC3NC(=O)c1cccnc1` (stereo not given), in the assay with Nucleic Acid, the DNA alkylation turned out to be 20%.

For the compound `CC1=C(N2CC2)C(=O)c2nc3n(c2C1=O)CC[C@@H]3NC(=O)[C@H](N)Cc1ccccc1`, in assay [2], the “log GI50 range” value is reported as 1.69 and the “log TGI range” value turned out to be 4. In assay [3], this compound registered an LC50 of 4.

As to `CC1=C(N2CC2)C(=O)c2nc3n(c2C1=O)CC[C@@H]3NC(=O)[C@@H](Cc1ccccc1)NC(=O)[C@H](N)Cc1ccccc1`, in assay [2], the “log GI50 range” value is recorded as 2.42 and the “log TGI range” value was determined as 4. The LC50 in assay [3] is reported as 4.
